Cav3 T inh = human Cav3.2 channel inhibition, primary screen. O95180. Cav3.2-expressing cells, Fluo-4 calcium fluorescence FDSS; stronger effect = lower value. B-score at 10 µM. 4% of 100,000 active;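 active means single-dose well whose peak fluorescence ratio is a statistical outlier from its plate by either plate-standardised score or position-corrected B-score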
Measles CPE = protection of cells from measles virus; AID 841; 1.5% of 140,000 active; protection (pct of control), % at 4 µM; Measles virus-infected cells, CPE protection, absorbance; in the data active means protection mostly above about 24%, no sharp cut-off; inactive means mostly below about 26%
Pyk2 oligo antag = blocks oligomerization of human Pyk2 in cells; Q293 cells, Pyk2 FERM NanoBiT luminescence; stronger effect = lower value; z-score (the deposit names both 25 µM and 10 µM); 0.83% of 99,000 active;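 active means Z-score of -3 or lower, scaled per plate to the spread of control and sample wells; inactive means z-score above -3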;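 further: negative z-score means lost luminescence so less FERM oligomerization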
Phagocyt inh = blocks phagocytosis by macrophages; J774A.1 macrophage IgG-bead phagocytosis, imaging; inhibition, % at 5 µM; 0.07% of 110,000 active;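 active means inhibition above the mean of the plate negative controls plus 5 SD, cut at about 13% in these data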;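 further: phagocytic index as fraction of beads internalized from green versus red external bead signal; plate controls were DMSO negative control for no effect and cytochalasin-D positive control for full effect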
Rev-RRE block = HIV Rev-RRE protein-RNA interaction inhibition | Rev peptide-RRE RNA binding, FRET | P05866 | inhibition, % at 8 µM | 0.79% of 97,000 active;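 active means inhibition above the screen-wide mean plus 3 SD, cut at about 35% in these data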;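 further: 0% = median DMSO wells and 100% = median Neomycin B control wells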
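Test system: labelled RRE RNA duplex and labelled Rev peptide. Times: 5 min compound–RNA preincubation, then 15 min with peptide, 25 °C. Doses: single-dose 8 µM. Measured by: FRET, excitation 480 nm, emission 540 nm donor and 671 nm acceptor. Measure: % inhibition of FRET ratio versus controls.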
DAT uptake mod = human DAT dopamine uptake with cocaine, either direction; 1.3% of 110,000 active; LLC-PK1 hDAT cells, [14C]-dopamine uptake with cocaine IC80; actives deviate in either direction; AID 449768; B-score at 10 µM;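 active means Z score or B-score, a plate-position-corrected score, falls beyond the plate's 99.7% confidence bounds, in either direction; inactive means both scores lie inside the 99.7% bounds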;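 further: scored against the spread of the other compound wells on the same plate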
The depositor's hits bear a star; . = no result shown; [ ] = another dose, or the depositor's remark. Hits are enriched below; roughly 5.9% of the tested compounds scored in any of these assays.

SMILES | Cav3 T inh | Measles CPE | Pyk2 oligo antag | Phagocyt inh | Rev-RRE block | DAT uptake mod
Cc1cccc(C(=O)NC2CCN(C(=S)NCc3ccco3)CC2)c1 | 0.18 | 5.6 | 0.33 | . | 1.7 | 0.836
CN1CCN(C(=O)C2=C[C@H](c3csc4ccccc34)C[C@H](OCCCCO)O2)CC1 | -0.198 | . | . | . | . | 1.49
CN(CC(=O)Nc1ccc(C#N)cc1)Cc1ccc(Cl)c(Cl)c1 | -6.59* | 6.4 | 1.54 | . | 14.5 | -0.194
CCn1c(SCc2ccc(F)cc2)nnc1C1CCN(S(=O)(=O)c2ccc(OC)cc2)CC1 | -2.29 | 15.8 | 1.62 | -0.5 | 8.0 | 0.758
COC(=O)[C@@H]1CCCN1C(=O)[C@@H](NC(=O)OC(C)(C)C)C(C)C | 1.07 | . | . | . | . | -0.237
C#C[C@]1(O)CC[C@H]2[C@@H]3CCC4=C(CCC(=O)C4)[C@H]3CC[C@@]21C | . | 22.0 | . | . | . | 0.859
CC1=C(C(=O)Nc2ccc(C)cc2C)C(c2ccc(C)o2)NC(=S)N1 (stereo not given) | . | 14.6 | . | . | . | .
COc1ccccc1NC(=S)N1CCC(c2nc3cc(C)c(C)cc3[nH]2)CC1 | -1.8 | 0.5 | 0.05 | . | -3.7 | -2.31*
C=CCc1ccc(OCC(O)CN2CCN(Cc3ccc(Cl)cc3)CC2)c(OC)c1 (stereo not given) | . | 18.9 | . | 3.9 | . | .
Cc1ccc(C)c(Cn2nnc3c(=O)[nH]c(C4CCCN(C(=O)C5CCCCC5)C4)nc32)c1 (stereo not given) | -1.13 | 7.2 | -0.54 | -0.7 | -3.6 | 3.97*
CCOC(=O)N1CCN(C(=O)c2oc3ccc(S(=O)(=O)N4CCCCC4)cc3c2C)CC1 | 0.448 | 4.6 | 1.63 | . | 7.0 | 2.99*
CCCCCn1c(=O)[nH]c2cc(C(=O)NCCc3ccc(OC)c(OC)c3)ccc2c1=O | -1.02 | 38.3* | -0.07 | -1.4 | -4.1 | -1.07
COc1ccc(/C=N/N=C2\SC(CC(=O)O)C(=O)N2c2ccccc2)c(OC)c1 (stereo not given) | . | 8.0 | . | -3.0 | . | .
O=C(N/N=C/c1cn(-c2ccccc2)nc1-c1cc2ccccc2o1)c1ccccc1Br | . | 19.0 | . | -3.0 | . | .
Cc1cccc2cc3c(N)c(C(=O)N4CCOCC4)sc3nc12 | -1.28 | 13.0 | 0.19 | . | 50.0* | 1.14
CC(C)c1ccc(NC(=O)C(c2ccc3c(c2)OCO3)N2CCN(C(=O)c3ccco3)CC2)cc1 (stereo not given) | -5.21* | 19.8 | -1.74 | 0.5 | . | 0.684
Brc1ccc(C2Nc3cccc4cccc(c34)N2)o1 | -5.4* | 0.7 | 0.03 | 1.9 | 0.9 | -0.55
COCCN1Cc2cccc(C(=O)Nc3cc(C)cc(C)c3)c2C1=O | -0.59 | 7.6 | -0.27 | 0.2 | -4.4 | 1.75*
COc1ccc(OC)c(NC(=S)NCCC(c2ccccc2)c2ccccc2)c1 | -7.8* | . | -1.1 | . | -1.4 | 1.02
COc1ccc(CNC(=O)C(c2ccncc2)N(C(=O)Cc2cccs2)c2ccccc2C)cc1 (stereo not given) | -2.61 | 19.0 | -1.25 | -0.8 | 12.1 | -0.271
COc1cccc(CNS(=O)(=O)c2cccc(S(=O)(=O)N3CCOCC3)c2)c1 | 0.673 | 16.6 | 2.33 | -0.6 | 11.2 | -0.248
N#CCC(CNc1ncc(C(F)(F)F)cc1Cl)OC(=O)c1c(F)cccc1F (stereo not given) | -3.72* | . | -1.61 | . | 18.5 | 0.677
CC(O)[C@H]1CN=C(N)N1CCCCC1CCCCC1 (stereo not given in full) | 2.11 | . | . | . | . | -4.68*
O=C(CSc1nnc(-c2cc3ccccc3cc2O)n1Cc1ccco1)N1CCc2ccccc2C1 | -5.1* | 4.0 | -0.43 | 0.7 | 9.8 | -0.75
CCCCn1c(C(C)NC(=O)CC)nc2ccccc21 (stereo not given) | 1.09 | 8.9 | . | -0.9 | 5.9 | -1.1
SMILES | Cav3 T inh | Measles CPE | Pyk2 oligo antag | Phagocyt inh | Rev-RRE block | DAT uptake mod
COC(=O)CNS(=O)(=O)c1ccc(C)cc1 | -0.0868 | 38.2 | 0.04 | -0.5 | 10.1 | 0.837
O=C1CC(N2CCN(c3cccc(C(F)(F)F)c3)CC2)C(=O)N1c1ccccc1F (stereo not given) | -3.2* | 13.7 | -0.18 | -0.1 | 15.3 | 3.16*
Cc1cc(C)cc(SCc2noc(C(=O)NCCN(C)C)c2C(=O)NCCN(C)C)c1 | 0.524 | . | . | . | . | 0.31
COc1ccc(S(=O)(=O)N2CCC(C(=O)N3CCc4ccccc4C3)CC2)cc1Cl | -4.63* | 16.9 | -0.7 | 0.4 | 12.1 | 1.47
COC(=O)c1ccc2c(=O)n(CCCCCC(=O)O)c(=S)[nH]c2c1 | . | 5.6 | 0.65 | -1.5 | . | .
COc1ccccc1/C=C(/CC(=O)NCc1ccc2c(c1)OCO2)c1nc2ccccc2s1 | . | 19.8 | . | -4.3 | . | .
COc1cccc(OCC(O)CN2CCOCC2)c1 (stereo not given) | 0.336 | 20.9 | 0.6 | 0.0 | 1.4 | -0.597
Cc1ccc(S(=O)(=O)c2nc(NCc3ccc4c(c3)OCO4)sc2Cl)cc1 | -0.199 | 6.0 | -1.03 | -2.7 | 21.1 | -0.516
CN(C)S(=O)(=O)N(CC(=O)Nc1ccccc1)c1ccccc1 | -0.276 | 2.0 | -1.03 | . | 9.5 | -0.482
COc1ccc2c(C)cc(SCC(=O)N3CCOCC3)nc2c1 | 0.00313 | 5.5 | 1.01 | -0.6 | 60.3* | 1.32
CC(C)(C)NS(=O)(=O)c1ccc(CCC(=O)N2CCOCC2)cc1 | 0.457 | 5.3 | 1.14 | 22.3*[artifact] | 2.2 | -0.672
CCOCCCN1C(=O)C(O)=C(C(C)=O)C1c1cccs1 (stereo not given) | 0.201 | 4.5 | 0.98 | . | 8.0 | 0.00546
Cc1oc(-c2cccs2)nc1CSCC(=O)NC1CC1 | 1.55 | 4.0 | -0.1 | -3.6 | 10.8 | -0.34
Cc1ccc2c(c1)c1c3n2CCCN(Cc2ccccc2)C3CCC1 (stereo not given) | 0.414 | 4.7 | 1.64 | 37.5*[artifact] | 2.8 | -0.0116
CCN(CC)S(=O)(=O)c1ccc2c3c(cccc13)C(=O)N2 | 0.561 | 12.0 | . | 0.5 | . | 2.54*
Cc1cnc(NC(=O)CSc2nc3ccccc3s2)s1 | -4.61* | 8.0 | -0.09 | -0.5 | 7.0 | 0.354
Cc1ccnc(N2C(=O)c3cccc4c([N+](=O)[O-])ccc(c34)C2=O)c1 | -0.671 | 13.6 | -0.48 | 0.0 | 45.0* | -0.376
Cc1ccc(N2C(=O)c3cccc4c(N5CCN(C)CC5)ccc(c34)C2=O)c2cccnc12 | -4.31* | 13.3 | . | -0.3 | 110.1*[fluorescence artefact?] | 0.0352
Cc1cccc(C(=O)NNC(=O)CN2C(=O)c3ccccc3C2=O)c1 | . | 16.1 | . | -6.0 | . | .
Cc1ccc(S(=O)(=O)Nc2cccc3c2CCCC3)cc1 | . | 2.6 | . | -6.2 | . | .
C=CCOC(=O)C1=C[C@H](c2coc3ccccc3c2=O)[C@@H](CCCO)[C@H](OCC)O1 | -0.09 | . | . | . | . | 0.105
Cc1sc(NC(=O)c2ccco2)c(C(c2cccnc2)N2CCC(C)CC2)c1C (stereo not given) | -1.53 | 9.4 | -4.28* | 1.1 | 0.3 | 0.601
CCCOc1ccccc1C1NC(=O)NC(C)=C1C(=O)OCc1ccccc1 (stereo not given) | -1.54 | 11.2 | -2.54 | . | 15.6 | -0.196
CCOC(=O)c1oc2ccc(CNC(C)(C)C)c(Cl)c2c1C | 2.21 | 7.8 | 0.51 | . | 7.5 | -0.0256
COCCn1nnnc1C(C(C)C)N(Cc1ccccc1)Cc1cc2cc(OC)ccc2[nH]c1=O (stereo not given) | -3.97* | 9.8 | -0.53 | -2.6 | . | 1.71
Oc1c(Cl)cc(Cl)cc1/C=N/c1nccs1 | -9.33* | 4.0 | -1.23 | 2.2 | 22.9 | 4.36*
